Data from ChEMBL document CHEMBL1671728, “Short cationic antimicrobial peptides interact with ATP” (2010).
Converted amounts (≈) assume the structure as drawn. The source made the active and inactive calls. No cut-off for these calls is given here. Square brackets hold non-standard residues; d marks the D form. Peptide text beside a SMILES is read from it. Orn = NCCC[C@H](N)C(=O)O

How the values were obtained:
[1] = target: Luciferin 4-monooxygenase (Photinus pyralis) (UniProt P08659); experiment: Inhibition of Photinus pyralis fire fly luciferase assessed as reduction in light production at 1 times MIC for Pseudomonas aeruginosa PAO1 H103 by ATP bioluminescence assay
Summary of the method: (§1)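 Firefly luciferase kit mix (luciferin, MgSO4, DTT, EDTA, BSA, tricine) was combined with peptide at 1, 3 or 10× MIC against P. aeruginosa PAO1 H103. ATP (200 µM) was added to start the reaction and luminescence was read, with an ATP standard curve. Activity was scored by the lowest MIC multiple giving ≥75% loss of light.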

Pseudomonas aeruginosa = experiment: Antimicrobial activity against Pseudomonas aeruginosa PAO1 H103; type: functional
[2] = target: Luciferin 4-monooxygenase (Photinus pyralis) (UniProt P08659); experiment: Inhibition of Photinus pyralis fire fly luciferase assessed as reduction in light production at 10 times MIC for Pseudomonas aeruginosa PAO1 H103 by ATP bioluminescence assay; summary of the method: as §1
[3] = Inhibition of DNA polymerase assessed as reduction in PCR products at MIC for Pseudomonas aeruginosa PAO1 H103 by qPCR
[4] = Inhibition of DnaK assessed as reduction in ATP turnover at MIC for Pseudomonas aeruginosa PAO1 H103 by ATPase assay
Summary of the method: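 DnaK ATPase run in 20 mM HEPES pH 8, 10 mM Mg acetate, 100 mM NaCl with 200 µM [α-32P]ATP (~8 Ci/mmol) and peptide at 1× MIC (control without peptide), 37°C for 15 min. Stopped with EDTA/SDS and imaged by phosphorimager. Turnover was taken as the ADP fraction of total spots, corrected for no-protein background, mean of two independent assays.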

[5] = Inhibition of DNA polymerase assessed as reduction in PCR products at 3 times MIC for Pseudomonas aeruginosa PAO1 H103 by qPCR
[6] = target: Luciferin 4-monooxygenase (Photinus pyralis) (UniProt P08659); experiment: Inhibition of Photinus pyralis fire fly luciferase assessed as reduction in light production at 3 times MIC for Pseudomonas aeruginosa PAO1 H103 by ATP bioluminescence assay
Summary of the method: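 Commercial ATP bioluminescence kit with lyophilized firefly luciferase, luciferin, MgSO4, DTT, EDTA, BSA and tricine buffer. An ATP standard curve was run. Peptide was premixed with the kit solution, and ATP (200 µM) was added to start the reaction. Luminescence was read. Peptides were tested at 1×, 3× and 10× their MIC against P. aeruginosa PAO1 H103. Scoring was ≥75% loss of light at 3× MIC.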

Luciferin 4-monooxygenase (Photinus pyralis), sequence (P08659 whole entry): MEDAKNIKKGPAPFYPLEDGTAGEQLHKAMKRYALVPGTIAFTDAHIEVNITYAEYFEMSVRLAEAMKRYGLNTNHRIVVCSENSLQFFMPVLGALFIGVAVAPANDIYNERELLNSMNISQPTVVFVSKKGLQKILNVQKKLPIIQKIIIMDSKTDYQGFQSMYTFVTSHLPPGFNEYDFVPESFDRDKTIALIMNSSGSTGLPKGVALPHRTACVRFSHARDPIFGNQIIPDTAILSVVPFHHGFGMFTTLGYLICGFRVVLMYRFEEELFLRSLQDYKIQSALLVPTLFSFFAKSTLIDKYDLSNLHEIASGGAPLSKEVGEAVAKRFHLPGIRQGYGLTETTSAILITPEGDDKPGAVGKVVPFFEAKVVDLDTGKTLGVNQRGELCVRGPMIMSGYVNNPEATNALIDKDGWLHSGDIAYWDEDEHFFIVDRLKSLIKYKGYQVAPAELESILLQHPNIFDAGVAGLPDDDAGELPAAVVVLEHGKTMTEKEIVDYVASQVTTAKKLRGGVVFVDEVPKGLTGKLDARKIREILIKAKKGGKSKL

## H-RRWRIVVIRVRR-NH2
[1]
  inhibition: 75%
Pseudomonas aeruginosa
  MIC: 2 mg/L

## H-KWKSFLRTLKSPAKTVFHTALKAISS-OH
[2]
  inhibition: inactive
Pseudomonas aeruginosa
  MIC: 16 mg/L

## CC[C@H](C)[C@H](NC(=O)[C@H](CC(C)C)NC(=O)[C@H](C)NC(=O)[C@@H]1CCCN1C(=O)[C@H](CC(C)C)NC(=O)CNC(=O)[C@@H](NC(=O)[C@@H](NC(=O)[C@H](CC(C)C)NC(=O)[C@@H](NC(=O)[C@H](CCCCN)NC(=O)[C@H](CCCCN)NC(=O)[C@@H](NC(=O)[C@H](C)NC(=O)[C@@H](NC(=O)[C@@H](NC(=O)[C@H](CC(C)C)NC(=O)[C@H](CCCCN)NC(=O)[C@H](CCCCN)NC(=O)[C@@H](NC(=O)[C@H](Cc1ccccc1)NC(=O)[C@H](CO)NC(=O)[C@H](CCCCN)NC(=O)[C@H](Cc1c[nH]c2ccccc12)NC(=O)[C@@H](N)CCCCN)[C@@H](C)CC)[C@@H](C)O)[C@@H](C)O)C(C)C)C(C)C)[C@@H](C)O)[C@@H](C)O)C(=O)N[C@@H](CO)C(=O)O
[2]
  inhibition: inactive
Pseudomonas aeruginosa
  MIC: 2 mg/L (≈ 0.696 µM)
[3]
  inhibition: inactive
[4]
  inhibition: inactive

## CC(C)C[C@@H]1NC(=O)[C@H](CCCN)NC(=O)[C@H](C(C)C)NC(=O)[C@@H]2CCCN2C(=O)[C@@H](Cc2ccccc2)NC(=O)[C@H](CC(C)C)NC(=O)[C@H](CCCN)NC(=O)[C@H](C(C)C)NC(=O)[C@@H]2CCCN2C(=O)[C@@H](Cc2ccccc2)NC1=O [GRAMICIDIN S] (cyclo(L[dF]PV[Orn]L[dF]PV[Orn]))
[2]
  inhibition: inactive
Pseudomonas aeruginosa
  MIC: 0.2 mg/L (≈ 0.175 µM)
[3]
  inhibition: inactive

## H-KWKSFLRTFKSPVRTVFHTALKPISS-OH
[2]
  inhibition: inactive
Pseudomonas aeruginosa
  MIC: 16 mg/L

## CC(C)[C@H](NC(=O)[C@H](CCCNC(=N)N)NC(=O)[C@H](Cc1ccccc1)NC(=O)[C@H](CS)NC(=O)[C@H](Cc1c[nH]c2ccccc12)NC(=O)[C@H](CCCNC(=N)N)NC(=O)[C@@H](N)CCCNC(=N)N)C(=O)N[C@@H](CS)C(=O)N[C@@H](Cc1ccc(O)cc1)C(=O)N[C@@H](CCCNC(=N)N)C(=O)NCC(=O)N[C@@H](Cc1ccccc1)C(=O)N[C@@H](CS)C(=O)N[C@@H](Cc1ccc(O)cc1)C(=O)N[C@@H](CCCNC(=N)N)C(=O)N[C@@H](CCCCN)C(=O)N[C@@H](CS)C(=O)N[C@@H](CCCNC(=N)N)C(N)=O [POLYPHEMUSIN I] (H-RRWCFRVCYRGFCYRKCR-NH2)
[2]
  inhibition: > 75%
Pseudomonas aeruginosa
  MIC: 2 mg/L (≈ 0.814 µM)

## H-RLWRIVVIRVAR-NH2
[1]
  inhibition: 75%
Pseudomonas aeruginosa
  MIC: 8 mg/L
[5]
  inhibition: Active
[4]
  inhibition: Active

## H-RRWKIVVIRWRR-NH2
[1]
  inhibition: 75%
Pseudomonas aeruginosa
  MIC: 2 mg/L
[3]
  inhibition: Active
[4]
  inhibition: Active

## H-RRAAVVLIVIRR-NH2
Pseudomonas aeruginosa
  MIC: 7 mg/L
[6]
  inhibition: > 75%

## H-RLARIVPIRVAR-NH2
[2]
  inhibition: inactive
Pseudomonas aeruginosa
  MIC: > 250 mg/L

## H-RAVAVIIRLRRV-NH2
Pseudomonas aeruginosa
  MIC: 33 mg/L
[6]
  inhibition: > 75%

## CC[C@H](C)[C@H](NC(=O)CNC(=O)[C@@H](NC(=O)[C@H](CCCCN)NC(=O)[C@H](CCCCN)NC(=O)[C@H](Cc1ccccc1)NC(=O)[C@H](CC(C)C)NC(=O)[C@H](CCCCN)NC(=O)[C@H](Cc1c[nH]c2ccccc12)NC(=O)[C@@H](N)CCCCN)[C@@H](C)CC)C(=O)NCC(=O)N[C@@H](C)C(=O)N[C@H](C(=O)N[C@@H](CC(C)C)C(=O)N[C@@H](CCCCN)C(=O)N[C@H](C(=O)N[C@@H](CC(C)C)C(=O)N[C@H](C(=O)N[C@H](C(=O)NCC(=O)N[C@@H](CC(C)C)C(=O)N1CCC[C@H]1C(=O)N[C@@H](C)C(=O)N[C@@H](CC(C)C)C(=O)N[C@H](C(=O)N[C@@H](CO)C(=O)O)[C@@H](C)CC)[C@@H](C)O)[C@@H](C)O)C(C)C)C(C)C
[2]
  inhibition: inactive
Pseudomonas aeruginosa
  MIC: 2 mg/L (≈ 0.715 µM)

## GENTAMICIN
[2]
  inhibition: inactive
Pseudomonas aeruginosa
  MIC: 25 mg/L

## H-VRLRIRVAVIRA-NH2
[2]
  inhibition: > 75%
Pseudomonas aeruginosa
  MIC: 10 mg/L

## POLYMYXIN B
Pseudomonas aeruginosa
  MIC: 0.5 mg/L
[3]
  inhibition: inactive
[4]
  inhibition: inactive

## H-RLARIVVIRVAR-NH2
Pseudomonas aeruginosa
  MIC: 50 mg/L
[3]
  inhibition: Active
[6]
  inhibition: > 75%
[4]
  inhibition: Active

## H-KWKSFLKTFKSAVKTVLHTALKAISS-OH
[2]
  inhibition: inactive
Pseudomonas aeruginosa
  MIC: 2 mg/L
[3]
  inhibition: inactive
[4]
  inhibition: inactive

## H-KWKSFIKKLTSAAKKVVTTAKPLISS-OH
[2]
  inhibition: inactive
Pseudomonas aeruginosa
  MIC: 2 mg/L
